Assay results published in ChEMBL document CHEMBL4004794, “Identification of Neuroprotective Spoxazomicin and Oxachelin Glycosides via Chemoenzymatic Glycosyl-Scanning” (J Nat Prod, 2017).
The source made the active and inactive calls. The rule behind the calls is not given here.

Tests used:
Escherichia coli = test: Antibacterial activity against Escherichia coli NRRL B-3708 at <= 60 to 120 uM; assay type: functional
Outline: (§1)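 Run in triplicate by the group's previously reported protocols. Compounds were tested up to 60–120 μM against bacteria and yeast, and up to 20 μM against non-small-cell lung A549 cells. Bacterial strains were S. aureus ATCC 6538, M. luteus NRRL B-287, E. coli NRRL B-3708 and S. enterica ATCC 10708. The yeast was S. cerevisiae ATCC 204508.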

[1] = system: Salmonella enterica subsp. enterica serovar Choleraesuis str. ATCC 10708; test: Antibacterial activity against Salmonella enterica ATCC 10708 at <= 60 to 120 uM; assay type: functional
Outline: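 Run in triplicate against S. enterica ATCC 10708, a strain obtained from ATCC. Compounds were tested at concentrations up to ≤60−120 μM.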

Saccharomyces cerevisiae = test: Antifungal activity against Saccharomyces cerevisiae ATCC 204508 at <= 60 to 120 uM; assay type: functional; outline: as §1
A549 = test: Cytotoxicity against human A549 cells at <= 20 uM; assay type: functional, cell-based; outline: as §1
Staphylococcus aureus = test: Antibacterial activity against Staphylococcus aureus ATCC 6538 at <= 60 to 120 uM; assay type: functional; outline: as §1
Micrococcus luteus = test: Antibacterial activity against Micrococcus luteus NRRL B-287 at <= 60 to 120 uM; assay type: functional; outline: as §1
Hippocampal neurone [2] = test: Neuroprotective activity against EtOH-induced cytotoxicity in Sprague-Dawley rat primary hippocampal neurons assessed as decrease in propidium iodide uptake at 0.1 to 1 uM after 48 hrs by fluorescence microscopic method; assay type: functional, cell-based
Outline: (§2)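 Rat hippocampus-derived primary cell cultures were exposed for 48 h to 100 mM EtOH, with or without compound (0.01–1.0 μM, dose–response). A DMSO control was included. Damage was read as propidium iodide uptake into compromised cells.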

Hippocampal neurone [3] = test: Neuroprotective activity against EtOH-induced cytotoxicity in Sprague-Dawley rat primary hippocampal neurons assessed as decrease in propidium iodide uptake at 0.01 to 0.1 uM after 48 hrs by fluorescence microscopic method; assay type: functional, cell-based; outline: as §2
Hippocampal neurone [4] = test: Neuroprotective activity against EtOH-induced cytotoxicity in Sprague-Dawley rat primary hippocampal neurons assessed as decrease in propidium iodide uptake at 1 uM after 48 hrs by fluorescence microscopic method; assay type: functional, cell-based; outline: as §2
Hippocampal neurone [5] = test: Neuroprotective activity against EtOH-induced cytotoxicity in Sprague-Dawley rat primary hippocampal neurons assessed as decrease in propidium iodide uptake at 0.01 to 1 uM after 48 hrs by fluorescence microscopic method; assay type: functional, cell-based; outline: as §2

For `O=CN(O)CCC[C@@H](NC(=O)[C@H](CO)NC(=O)[C@@H]1COC(c2ccccc2O)=N1)C(=O)NCCC(=O)N[C@@H]1CCCN(O)C1=O`, the Activity (Escherichia coli) was “inactive”, the Activity [1] was “inactive” and the Activity (Saccharomyces cerevisiae) was “inactive”. For the same molecule, the Activity (A549) was “inactive”, the Activity (Staphylococcus aureus) was “inactive” and the Activity (Micrococcus luteus) was “inactive”.
In the case of `C[C@H](CO)NC(=O)c1ccccc1O[C@@H]1O[C@H](CO)[C@@H](O)[C@H](O)[C@H]1N`, the Activity (Escherichia coli) was “inactive”, the Activity [1] was “inactive” and the Activity (Saccharomyces cerevisiae) was “inactive”. The Activity (A549) was “inactive”, the Activity (Staphylococcus aureus) was “inactive” and the Activity (Micrococcus luteus) was “inactive”.
`C[C@H](CO)NC(=O)c1ccccc1O` was tested, and the Activity (Escherichia coli) was “inactive”, the Activity [1] was “inactive” and the Activity (Saccharomyces cerevisiae) was “inactive”. For the same molecule, the Activity (A549) was “inactive”, the Activity (Staphylococcus aureus) was “inactive” and the Activity (Micrococcus luteus) was “inactive”.
In the case of `N[C@H]1[C@H](Oc2ccccc2C(=O)NC(CO)CO)O[C@H](CO)[C@@H](O)[C@@H]1O`, the Activity (Escherichia coli) was “inactive”, the Activity [1] was “inactive” and the Activity (Saccharomyces cerevisiae) was “inactive”. For the same molecule, the Activity (A549) was “inactive”, the Activity (Staphylococcus aureus) was “inactive” and the Activity (Micrococcus luteus) was “inactive”.
For `C[C@@H](CO)NC(=O)c1ccccc1O[C@@H]1O[C@H](CO)[C@@H](O)[C@H](O)[C@H]1N`, the Activity (Escherichia coli) was “inactive”, the Activity [1] was “inactive” and the Activity (Saccharomyces cerevisiae) was “inactive”. For the same molecule, the Activity (A549) was “inactive”, the Activity (Staphylococcus aureus) was “inactive” and the Activity (Micrococcus luteus) was “inactive”.
For `NC(=O)[C@@H]1COC(c2ccccc2O[C@@H]2O[C@H](CO)[C@@H](O)[C@H](O)[C@H]2O)=N1`, the Activity (Hippocampal neurone [2]) was “Active”, the Activity (Escherichia coli) was “inactive” and the Activity [1] was “inactive”. For the same molecule, the Activity (Saccharomyces cerevisiae) was “inactive”, the Activity (A549) was “inactive” and the Activity (Staphylococcus aureus) was “inactive”. For the same molecule, the Activity (Micrococcus luteus) was “inactive” and the Activity (Hippocampal neurone [3]) was “inactive”.
For `C[C@@H](CO)NC(=O)c1ccccc1O[C@@H]1O[C@H](CO)[C@@H](O)[C@H](O)[C@H]1O`, the Activity (Escherichia coli) was “inactive”, the Activity [1] was “inactive” and the Activity (Saccharomyces cerevisiae) was “inactive”. For the same molecule, the Activity (A549) was “inactive”, the Activity (Staphylococcus aureus) was “inactive” and the Activity (Micrococcus luteus) was “inactive”.
`C[C@@H](CO)NC(=O)c1ccccc1O` was tested, and the Activity (Escherichia coli) was “inactive”, the Activity [1] was “inactive” and the Activity (Saccharomyces cerevisiae) was “inactive”. The Activity (A549) was “inactive”, the Activity (Staphylococcus aureus) was “inactive” and the Activity (Micrococcus luteus) was “inactive”.
With `OC[C@@H]1COC(c2ccccc2O[C@@H]2O[C@H](CO)[C@@H](O)[C@H](O)[C@H]2O)=N1` the Activity (Escherichia coli) was “inactive”, the Activity [1] was “inactive” and the Activity (Saccharomyces cerevisiae) was “inactive”. The Activity (A549) was “inactive”, the Activity (Hippocampal neurone [4]) was “inactive” and the Activity (Staphylococcus aureus) was “inactive”. For the same molecule, the Activity (Micrococcus luteus) was “inactive” and the Activity (Hippocampal neurone [3]) was “Active”.
With `C[C@H](CO)NC(=O)c1ccccc1O[C@@H]1O[C@H](CO)[C@@H](O)[C@H](O)[C@H]1O` the Activity (Escherichia coli) was “inactive”, the Activity [1] was “inactive” and the Activity (Saccharomyces cerevisiae) was “inactive”. The Activity (A549) was “inactive”, the Activity (Staphylococcus aureus) was “inactive” and the Activity (Micrococcus luteus) was “inactive”.
In the case of `O=C(NC(CO)CO)c1ccccc1O`, the Activity (Escherichia coli) was “inactive”, the Activity [1] was “inactive” and the Activity (Saccharomyces cerevisiae) was “inactive”. For the same molecule, the Activity (A549) was “inactive”, the Activity (Staphylococcus aureus) was “inactive” and the Activity (Micrococcus luteus) was “inactive”.
`O=C(NC(CO)CO)c1ccccc1O[C@@H]1O[C@H](CO)[C@@H](O)[C@H](O)[C@H]1O` was tested, and the Activity (Escherichia coli) was “inactive”, the Activity [1] was “inactive” and the Activity (Saccharomyces cerevisiae) was “inactive”. The Activity (A549) was “inactive”, the Activity (Staphylococcus aureus) was “inactive” and the Activity (Micrococcus luteus) was “inactive”.
With `O=CN(O)CCC[C@@H](NC(=O)[C@H](CO)NC(=O)[C@@H]1COC(c2ccccc2O[C@@H]2O[C@H](CO)[C@@H](O)[C@H](O)[C@H]2O)=N1)C(=O)NCCC(=O)N[C@@H]1CCCN(O)C1=O` the Activity (Escherichia coli) was “inactive”, the Activity [1] was “inactive” and the Activity (Saccharomyces cerevisiae) was “inactive”. The Activity (A549) was “inactive”, the Activity (Staphylococcus aureus) was “inactive” and the Activity (Micrococcus luteus) was “inactive”.
With `OC[C@H]1O[C@@H](OC[C@@H]2COC(c3ccccc3O)=N2)[C@H](O)[C@@H](O)[C@@H]1O` the Activity (Escherichia coli) was “inactive”, the Activity [1] was “inactive” and the Activity (Saccharomyces cerevisiae) was “inactive”. For the same molecule, the Activity (A549) was “inactive”, the Activity (Staphylococcus aureus) was “inactive” and the Activity (Micrococcus luteus) was “inactive”.
In the case of `NC(=O)[C@@H]1COC(c2ccccc2O)=N1`, the Activity (Escherichia coli) was “inactive”, the Activity [1] was “inactive” and the Activity (Saccharomyces cerevisiae) was “inactive”. The Activity (A549) was “inactive”, the Activity (Staphylococcus aureus) was “inactive” and the Activity (Micrococcus luteus) was “inactive”.
With `N[C@H]1[C@H](Oc2ccccc2C2=N[C@H](CO)CO2)O[C@H](CO)[C@@H](O)[C@@H]1O` the Activity (Escherichia coli) was “inactive”, the Activity [1] was “inactive” and the Activity (Saccharomyces cerevisiae) was “inactive”. The Activity (A549) was “inactive”, the Activity (Staphylococcus aureus) was “inactive” and the Activity (Micrococcus luteus) was “inactive”. For the same molecule, the Activity (Hippocampal neurone [5]) was “inactive”.
In the case of `OC[C@@H]1COC(c2ccccc2O)=N1`, the Activity (Escherichia coli) was “inactive”, the Activity [1] was “inactive” and the Activity (Saccharomyces cerevisiae) was “inactive”. The Activity (A549) was “inactive”, the Activity (Staphylococcus aureus) was “inactive” and the Activity (Micrococcus luteus) was “inactive”.
For `N[C@H]1[C@H](Oc2ccccc2C2=N[C@H](C(=O)N[C@@H](CO)C(=O)N[C@H](CCCN(O)C=O)C(=O)NCCC(=O)N[C@@H]3CCCN(O)C3=O)CO2)O[C@H](CO)[C@@H](O)[C@@H]1O`, the Activity (Escherichia coli) was “inactive”, the Activity [1] was “inactive” and the Activity (Saccharomyces cerevisiae) was “inactive”. For the same molecule, the Activity (A549) was “inactive”, the Activity (Staphylococcus aureus) was “inactive” and the Activity (Micrococcus luteus) was “inactive”.
